Activity calls are given as the source filed them. No cut-off for these calls is given here.
Legend:
[1] = target: T1, Cystic fibrosis transmembrane conductance regulator (Homo sapiens, UniProt P13569); assay: Inhibition of human CFTR expressed in rat FRT cells coexpressing halide indicator YFP-H148Q assessed as inhibition of halide influx at 25 uM preincubated for 15 mins by FLIPR; assay type: cell-based
Method in brief: (§1)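 FRT cells coexpressing human CFTR and YFP halide sensor, assayed 48 h after plating at confluence. After PBS washes, CFTR activated with 5 µM forskolin, 100 µM IBMX and 25 µM apigenin. Compound added 5 min later and incubated 15 min. Fluorescence read 2 s baseline, then 10 s after iodide-substituted PBS addition. Initial iodide influx rate obtained by nonlinear regression.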
Target sequence in this assay (P13569 whole entry, looked up): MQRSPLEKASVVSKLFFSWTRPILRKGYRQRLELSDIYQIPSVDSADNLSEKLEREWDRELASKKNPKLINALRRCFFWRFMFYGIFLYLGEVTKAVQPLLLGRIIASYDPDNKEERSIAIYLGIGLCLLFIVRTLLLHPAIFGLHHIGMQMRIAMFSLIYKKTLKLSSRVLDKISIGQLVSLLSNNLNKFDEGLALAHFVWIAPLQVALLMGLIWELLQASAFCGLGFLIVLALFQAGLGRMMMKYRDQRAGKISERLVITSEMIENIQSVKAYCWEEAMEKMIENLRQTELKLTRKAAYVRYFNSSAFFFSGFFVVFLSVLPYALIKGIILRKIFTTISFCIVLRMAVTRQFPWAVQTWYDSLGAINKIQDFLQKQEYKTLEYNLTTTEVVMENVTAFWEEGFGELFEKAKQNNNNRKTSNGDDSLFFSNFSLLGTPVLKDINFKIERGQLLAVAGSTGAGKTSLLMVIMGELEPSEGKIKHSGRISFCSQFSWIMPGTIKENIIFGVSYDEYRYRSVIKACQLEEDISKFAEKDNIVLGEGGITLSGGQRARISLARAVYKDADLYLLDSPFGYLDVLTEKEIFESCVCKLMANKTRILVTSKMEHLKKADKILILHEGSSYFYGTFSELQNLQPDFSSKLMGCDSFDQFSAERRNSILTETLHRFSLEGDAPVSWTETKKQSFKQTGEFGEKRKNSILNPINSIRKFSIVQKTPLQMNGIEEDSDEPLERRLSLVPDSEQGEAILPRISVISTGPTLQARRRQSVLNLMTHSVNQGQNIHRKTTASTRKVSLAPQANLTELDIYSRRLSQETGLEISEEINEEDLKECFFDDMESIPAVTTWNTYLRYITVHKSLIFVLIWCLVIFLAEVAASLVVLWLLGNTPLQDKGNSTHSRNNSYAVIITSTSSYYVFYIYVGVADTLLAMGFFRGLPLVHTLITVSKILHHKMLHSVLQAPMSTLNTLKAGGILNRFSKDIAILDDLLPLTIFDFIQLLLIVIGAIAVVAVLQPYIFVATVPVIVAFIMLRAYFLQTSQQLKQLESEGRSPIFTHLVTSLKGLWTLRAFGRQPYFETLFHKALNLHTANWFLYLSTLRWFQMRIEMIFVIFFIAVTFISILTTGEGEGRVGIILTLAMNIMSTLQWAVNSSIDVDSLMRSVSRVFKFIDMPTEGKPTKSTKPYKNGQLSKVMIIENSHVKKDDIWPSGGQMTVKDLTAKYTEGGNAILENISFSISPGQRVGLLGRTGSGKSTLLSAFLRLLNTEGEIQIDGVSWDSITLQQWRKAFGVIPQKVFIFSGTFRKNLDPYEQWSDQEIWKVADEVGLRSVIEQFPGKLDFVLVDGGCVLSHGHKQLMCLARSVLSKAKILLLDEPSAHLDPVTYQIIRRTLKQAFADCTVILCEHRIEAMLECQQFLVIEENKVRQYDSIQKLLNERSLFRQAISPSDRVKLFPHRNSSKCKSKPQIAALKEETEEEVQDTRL

[2] = target: T1, Cystic fibrosis transmembrane conductance regulator; assay: Inhibition of human CFTR expressed in rat FRT cells coexpressing halide indicator YFP-H148Q assessed as inhibition of halide influx at 5 uM preincubated for 15 mins by FLIPR; assay type: cell-based; method in brief: as §1
Target sequence in this assay (P13569 whole entry, looked up): as above

[3] = target: T1, Cystic fibrosis transmembrane conductance regulator; assay: Inhibition of CFTR
Method in brief: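 Ussing-chamber apical membrane current in CFTR-expressing FRT cells under a chloride gradient: apical 75 mM NaCl/75 mM Na gluconate, basolateral 150 mM NaCl, pH 7.3. Basolateral membrane permeabilized with 250 µg/mL amphotericin B, air-bubbled, 37 °C. CFTR activated by 100 µM CPT-cAMP, then compound added at increasing concentrations. Dose–response, SE n = 4.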
Target sequence in this assay (P13569 whole entry): as the sequence (P13569 whole entry, looked up) above

[4] = target: T1, Cystic fibrosis transmembrane conductance regulator; conditions: T84, 10 uM
Target sequence in this assay (P13569 whole entry, looked up): as above

Kidney [5] = assay: Reduction in fluid accumulation in 3 days 8-Br-cAMP treated embryonic mouse kidney organ culture model of polycystic kidney disease at 5 uM after 1 or 2 days by transmission light microscopy; assay type: functional, tissue-based
Method in brief: (§2)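 E13.5 mouse metanephroi in defined organ-culture medium with 100 µM 8-Br-cAMP, changed every 12 h, 37 °C. Compound (5 µM) added at day 3 to kidneys with preformed cysts. Cyst area fraction by transmission light microscopy at day 5, six kidneys, SE.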

Kidney [6] = assay: Inhibition of cyst formation in 8-Br-cAMP treated embryonic mouse kidney organ culture model of polycystic kidney disease at 5 uM by transmission light microscopy; assay type: functional, tissue-based
Method in brief: (§3)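 E13.5 mouse metanephroi cultured on porous inserts in defined DMEM/Ham's F-12 (insulin, transferrin, selenium, prostaglandin E, T3) at 37 °C. Medium with 100 µM 8-Br-cAMP, with or without compound, replaced every 12 h. After 4 days, cyst area fraction measured by transmission light microscopy (SE, 6–8 kidneys), or paraffin sections H&E-stained (three kidneys per condition).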

CHO-K1 [7] = assay: Effect on forskolin-induced cAMP production in CHOK1 cells at 10 uM; assay type: functional, cell-based; conditions: Cricetulus griseus
Method in brief: (§4)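 cAMP measured in CHO-K1 cells under basal conditions and after 20 µM forskolin, with or without compound at 10 µM; SE, n = 4.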

Kidney [8] = assay: Reduction in cyst expansion in 8-Br-cAMP treated embryonic mouse kidney organ culture model of polycystic kidney disease by transmission light microscopy; assay type: functional, tissue-based; method in brief: as §3
[9] = target: T1, Cystic fibrosis transmembrane conductance regulator; assay: Inhibition of CFTR in nonpermeabilized human bronchial epithelial cells assessed as inhibition of forskolin and IBMX-induced chloride current at by short-circuit current analysis; assay type: cell-based, Epithelial cell
Method in brief: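 Ussing chamber short-circuit current in nonpermeabilized primary human bronchial epithelial cells on inserts; Krebs-bicarbonate both sides, bubbled with 5% CO2 in air, 37 °C. CFTR maximally activated by 10 µM forskolin plus 100 µM IBMX, then inhibitor added; current recorded continuously with voltage clamp.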
Target sequence in this assay (P13569 whole entry): as the sequence (P13569 whole entry, looked up) above

[10] = target: T1, Cystic fibrosis transmembrane conductance regulator; assay: Inhibition of human CFTR expressed in rat FRT cells assessed as inhibition of CPT-cAMP-induced apical membrane current in presence of transepithelial chloride gradient and basolateral membrane permeabilization with amphotericin B by short-circuit current analysis; assay type: cell-based
Method in brief: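 FRT cells stably coexpressing human wild-type CFTR, mounted in Ussing chambers. Apical 75 mM NaCl/75 mM Na gluconate, basolateral 150 mM NaCl (pH 7.3), basolateral membrane permeabilized with 250 µg/mL amphotericin B, air-bubbled, 37 °C. CFTR activated by 100 µM CPT-cAMP, then increasing inhibitor concentrations added cumulatively. Apical current recorded continuously; dose–response, SE n = 4.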
Target sequence in this assay (P13569 whole entry): as the sequence (P13569 whole entry, looked up) above

Kidney [11] = assay: Reduction in cyst size in 8-Br-cAMP treated embryonic mouse kidney organ culture model of polycystic kidney disease by hematoxylin and eosin staining after 4 days; assay type: functional, tissue-based; method in brief: as §3
CHO-K1 [12] = assay: Effect on basal cAMP production in CHOK1 cells at 10 uM; assay type: functional, cell-based; conditions: Cricetulus griseus; method in brief: as §4
[13] = target: T1, Cystic fibrosis transmembrane conductance regulator; conditions: FRT, 0.5 uM
Target sequence in this assay (P13569 whole entry, looked up): as above

Epithelial cell [14] = assay: Inhibition of calcium-activated chloride channel in CFTR deficient human bronchial epithelial cells assessed as inhibition of UTP-induced chloride current at 10 uM; assay type: cell-based
Method in brief: (§5)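 Ussing-chamber short-circuit current in cystic fibrosis (CFTR-deficient) human bronchial epithelial cells, Krebs-bicarbonate both sides, 5% CO2 in air, 37 °C. ENaC blocked with 10 µM amiloride. Calcium-activated chloride channels stimulated with 100 µM UTP, compound added as indicated.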

Epithelial cell [15] = assay: Inhibition of calcium-activated chloride channel in CFTR deficient human bronchial epithelial cells assessed as inhibition of UTP-induced chloride current at 20 uM; assay type: cell-based; method in brief: as §5
[16] = target: T1, Cystic fibrosis transmembrane conductance regulator; conditions: Epithelial cell, 10 uM
Target sequence in this assay (P13569 whole entry, looked up): as above

Kidney [17] = assay: Reduction in size of preformed cysts in 8-Br-cAMP treated embryonic mouse kidney organ culture model of polycystic kidney disease by transmission light microscopy; assay type: functional, tissue-based; method in brief: as §2
Kidney [18] = assay: Inhibition of cyst formation in 8-Br-cAMP treated embryonic mouse kidney organ culture model of polycystic kidney disease at 2.5 uM by transmission light microscopy; assay type: functional, tissue-based
Method in brief: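 E13.5 mouse metanephroi cultured on porous inserts in defined DMEM/Ham's F-12 (insulin, transferrin, selenium, prostaglandin E, T3) at 37 °C. Medium with 100 µM 8-Br-cAMP, with or without inhibitor, replaced every 12 h. After 4 days, transmission light micrographs scored as fractional kidney area occupied by cysts (6–8 kidneys, SE).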

Kidney [19] = assay: Inhibition of cyst formation in 8-Br-cAMP treated embryonic mouse kidney organ culture model of polycystic kidney disease at 0.5 uM by transmission light microscopy; assay type: functional; method in brief: as §3

Compound	inhibition [1] [%]	inhibition [2] [%]	further results
Cc1cccc(C2Nc3ccccc3-n3c(-c4ccccc4C)c4c(=O)n(C)c(=O)n(C)c4c32)c1 (stereo unspecified)	100	46	
Cn1c(=O)c2c(-c3ccccc3)n3c(c2n(C)c1=O)C(c1cccc([N+](=O)[O-])c1)Nc1ccccc1-3 (stereo unspecified)	90	60	
O=C(O)c1ccc(/C=C2\SC(=S)N(c3cccc(C(F)(F)F)c3)C2=O)cc1			IC50 [3]: 300 nM
Cn1c(=O)c2c(-c3ccccc3)n3c(c2n(C)c1=O)C(c1ccc(O)cc1)Nc1ccccc1-3 (stereo unspecified)	86	64	
Cc1ccc(C2Nc3cc(C)c(C)cc3-n3c(-c4ccccc4)c4c(=O)n(C)c(=O)n(C)c4c32)o1 (stereo unspecified)	90	84	
Cn1c(=O)c2c(-c3ccccc3)n3c(c2n(C)c1=O)C(c1cccc(F)c1F)Nc1ccccc1-3 (stereo unspecified)	93	72	
Cc1cccc(-c2c3c(=O)n(C)c(=O)n(C)c3c3n2-c2ccccc2NC3c2ccc(C)o2)c1 (stereo unspecified)	98	82	
Cc1cccc(-c2c3c(=O)n(C)c(=O)n(C)c3c3n2-c2ccccc2NC3c2cccc(F)c2)c1 (stereo unspecified)	93	53	
Cc1ccc(C2Nc3ccccc3-n3c(-c4ccccc4)c4c(=O)n(C)c(=O)n(C)c4c32)o1 (stereo unspecified)	97	87	inhibition [4]: 100%; inhibition (Kidney [5]): Active; Activity (Kidney [6]): Active; Activity (CHO-K1 [7]): inactive; Activity (Kidney [8]): Active; IC50 [9]: < 1000 nM; IC50 [10]: 90 nM; inhibition (Kidney [11]): Active; Activity (CHO-K1 [12]): inactive; inhibition [13]: 65%; Activity (Epithelial cell [14]): inactive; Activity (Epithelial cell [15]): inactive; inhibition [16]: 100%; Activity (Kidney [17]): Active; inhibition (Kidney [18]): Active; inhibition at 0.5 µM (Kidney [19]): 60%
Cn1c(=O)c2c(-c3ccccc3)n3c(c2n(C)c1=O)C(c1ccccc1)Nc1ccccc1-3 (stereo unspecified)	92	61	
COc1cccc(C2Nc3ccccc3-n3c(-c4ccccc4F)c4c(=O)n(C)c(=O)n(C)c4c32)c1 (stereo unspecified)	97	62	
O=C(CNc1ccc2ccccc2c1)N/N=C/c1cc(Br)c(O)c(Br)c1O			IC50 [3]: 5000 nM
COc1cccc(C2Nc3ccccc3-n3c(-c4ccccc4C)c4c(=O)n(C)c(=O)n(C)c4c32)c1 (stereo unspecified)	94	62	
Cc1ccc(C2Nc3cc(C)c(C)cc3-n3c(-c4ccccc4F)c4c(=O)n(C)c(=O)n(C)c4c32)o1 (stereo unspecified)	87	80	
COc1cc(O)ccc1C1Nc2ccccc2-n2c(-c3ccccc3)c3c(=O)n(C)c(=O)n(C)c3c21 (stereo unspecified)	56	5	
Cc1cccc(-c2c3c(=O)n(C)c(=O)n(C)c3c3n2-c2ccccc2NC3c2ccc(O)cc2)c1 (stereo unspecified)	94	71	
Cc1ccccc1-c1c2c(=O)n(C)c(=O)n(C)c2c2n1-c1ccccc1NC2c1ccccc1 (stereo unspecified)	97	51	
Cc1ccc(C2Nc3ccccc3-n3c(-c4ccccc4C)c4c(=O)n(C)c(=O)n(C)c4c32)o1 (stereo unspecified)	97	86	
COc1cccc(C2Nc3ccccc3-n3c(-c4ccccc4)c4c(=O)n(C)c(=O)n(C)c4c32)c1 (stereo unspecified)	86	63	
Cc1ccccc1-c1c2c(=O)n(C)c(=O)n(C)c2c2n1-c1ccccc1NC2c1cccc([N+](=O)[O-])c1 (stereo unspecified)	96	64	
Cc1cccc(-c2c3c(=O)n(C)c(=O)n(C)c3c3n2-c2ccccc2NC3c2ccccc2F)c1 (stereo unspecified)	80	67	
Cc1cccc(-c2c3c(=O)n(C)c(=O)n(C)c3c3n2-c2ccccc2NC3c2cccc([N+](=O)[O-])c2F)c1 (stereo unspecified)	94	61	
Cc1cc2c(cc1C)-n1c(-c3ccccc3)c3c(=O)n(C)c(=O)n(C)c3c1C(c1ccc(O)cc1)N2 (stereo unspecified)	99	80	
Cn1c(=O)c2c(-c3ccccc3F)n3c(c2n(C)c1=O)C(c1cccc(Cl)c1)Nc1ccccc1-3 (stereo unspecified)	98	70	
COc1cccc(C2Nc3ccccc3-n3c(-c4cccc(C)c4)c4c(=O)n(C)c(=O)n(C)c4c32)c1 (stereo unspecified)	98	73	
Cn1c(=O)c2c(-c3ccccc3)n3c(c2n(C)c1=O)C(c1ccccc1F)Nc1ccccc1-3 (stereo unspecified)	81	61	

From ChEMBL document CHEMBL1221227, “Nanomolar potency pyrimido-pyrrolo-quinoxalinedione CFTR inhibitor reduces cyst size in a polycystic kidney disease model” (J Med Chem, 2009)
